High-throughput results as filed in PubChem BioAssay.
SIRT5 inh: SIRT5 desuccinylase inhibitors, primary screen, biochemical, fluorescence imaging, single point, set 5; NAD-dependent protein deacylase sirtuin-5, mitochondrial (Homo sapiens), Q9NXA8; Purified SirT5, succinyl-peptide AMC, trypsin-coupled fluorescence; inhibition, % at 15 µM; hit rate 1.1% among 330,000; AID 652115, 2013; in the data active = inhibition above about 15%
FGF22 binding: binders of human FGF22 protein, primary screen, FGF22 synaptogenesis inhibitor project, biophysical, thermal shift, single point; hit rate 1.5% among 340,000; AID 651658, 2012; Fibroblast growth factor 22 (Homo sapiens), Q9HCT0; recombinant FGF22 thermal shift, SYPRO orange fluorescence; percent of sucrose octasulfate shift, DMSO zero; activity (Tm shift, normalised), % at 9.99 µM;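 active = mean Tm shift, scaled 0 neutral to 100 positive control, at about 1.3% or above, every replicate too, limit read from the data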
E-selectin induc: E-selectin induction in HUVECs, primary screen, imaging, HUVEC, immunofluorescence imaging, single point; activation, % at 7.58 µM; P16581; normalized: neutral wells 0, TNF-alpha wells 100; AID 686992, 2013; hit rate 0.37% among 260,000;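 active = mean E-selectin-positive cell signal at least 10% of the positive control, reached in at least 60% of replicates, without over 20% cell loss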
Target sequence (P16581 whole entry, looked up): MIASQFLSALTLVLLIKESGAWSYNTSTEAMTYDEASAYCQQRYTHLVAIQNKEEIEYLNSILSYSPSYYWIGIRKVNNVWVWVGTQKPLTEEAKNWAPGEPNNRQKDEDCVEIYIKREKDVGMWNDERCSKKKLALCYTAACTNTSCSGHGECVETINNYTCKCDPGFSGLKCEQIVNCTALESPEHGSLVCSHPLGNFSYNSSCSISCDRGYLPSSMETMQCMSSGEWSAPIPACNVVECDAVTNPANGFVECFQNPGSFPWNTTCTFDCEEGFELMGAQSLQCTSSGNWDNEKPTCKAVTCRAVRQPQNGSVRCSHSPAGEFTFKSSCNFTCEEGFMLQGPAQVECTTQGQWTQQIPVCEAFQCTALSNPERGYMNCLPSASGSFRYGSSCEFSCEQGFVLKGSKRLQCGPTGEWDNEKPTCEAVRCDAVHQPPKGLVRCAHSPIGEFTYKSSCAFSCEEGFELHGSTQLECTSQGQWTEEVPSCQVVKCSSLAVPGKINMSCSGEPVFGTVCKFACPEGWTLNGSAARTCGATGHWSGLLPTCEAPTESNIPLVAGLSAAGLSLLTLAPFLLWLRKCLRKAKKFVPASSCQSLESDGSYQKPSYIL
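System: HUVEC, human umbilical vein endothelial cells; quantity: 3,000 cells/well; buffer or medium: EGM-2 medium, gelatin-coated wells; dosing: single-point compound dose; detection: immunofluorescence imaging; evaluation: % PE-positive cells; benchmarks: TNF-alpha, DMSO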
rRNA inh HTS: reduced GFP signal of wild-type E. coli, primary screen, bacterial rRNA inhibitor project, GFP/RFP fluorescence, OD600, single point | E. coli WT GFP vs humanized-ribosome RFP mutants, 24 h; active compounds read low; DMSO median 0, no signal -100 | GFP signal change (wild-type ribosome), % (test concentration not listed) | hit rate 1.6% among 350,000;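 active = significant combined selectivity score with lowered wild-type GFP, culture density cut under 30%, mutant RFP and density less affected; inactive = any of these conditions unmet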
C2C12 statin: suppressors of statin myotoxicity in C2C12 myotubes, primary screen, cell-based, single point, plate reader; rescue of ATP level, % at 7.49 µM; hit rate 0.78% among 330,000; AID 602340, 2012; C2C12 myotubes + simvastatin, ATP luminescence, 48 h; scaled: DMSO 0, geranylgeraniol control 100;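 active = mean ATP rescue above about 67%, or every replicate alone reaching that limit, limit read from the data, passing the limit was not always enough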;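 also: myotubes were challenged with 10 µM simvastatin during compound exposure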
FN deposition inh: inhibitors of fibronectin matrix deposition, primary screen, AH1F cells, Alexa488-fibronectin fluorescence, plate reader. AH1F fibroblasts, overnight. inhibition, % at 12.6 µM. hit rate 0.086% among 350,000;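 active = mean inhibition across replicates of 30% or more, regardless of how many single replicates reach that level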;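 also: positive control wells lacked labelled fibronectin entirely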
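Assay system: AH1F fibroblast monolayer, labelled fibronectin deposition. Amount: 10000 cells per well. Also added: labelled fibronectin 24 nM. Compound: single-point pinned compound. Incubation: cell attachment 1 h, compound and FN exposure overnight. Detection: fluorescence after three HBSS washes, excitation 485 nm, emission 525 nm. Read-out: inhibition of fibronectin deposition signal.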
* hit, by the source's call. This is a sample that favours compounds with a hit; in the whole collection about 4% have one here.

What do the screens show for `O=C(c1ccccc1)c1cc(Cl)ccc1N1C(=O)C=CC1=O`?
SIRT5 inh: 0; FGF22 binding: 0; E-selectin induc: 0; C2C12 statin: -14; FN deposition inh: 50*

Results for O=C1CC(c2ccccc2)=NO1 ?
SIRT5 inh: 5; FGF22 binding: 0; rRNA inh HTS: 5; C2C12 statin: 6; FN deposition inh: 3

How did CC(=O)C1=C(c2ccc(Br)cc2)C(=O)c2ccccc2C1=O do in these assays?
C2C12 statin: -122; FN deposition inh: 39*

Results for CCCc1ccc(-c2cc(NC(=O)CSc3nnc(N)s3)n(-c3ccccc3)n2)cc1 ?
SIRT5 inh: 20*; FGF22 binding: 0; E-selectin induc: -1; rRNA inh HTS: -9; C2C12 statin: -14; FN deposition inh: 2

How did CCCN(C)C[C@H]1Oc2cc(C#CCC3CCCC3)ccc2S(=O)(=O)N([C@H](C)CO)C[C@H]1C do in these assays?
E-selectin induc: 0; rRNA inh HTS: -21; C2C12 statin: 12; FN deposition inh: 14

What do the screens show for `CCCC(=O)Nc1ccc2c(c1)OC[C@@H](C)N(CCc1ccccc1)C[C@H](C)[C@@H](OC)CN(C)C2=O`?
E-selectin induc: 0; rRNA inh HTS: -4; C2C12 statin: 6; FN deposition inh: 8

How did COc1ccc(NC(=O)CSc2ccccn2)c([N+](=O)[O-])c1 do in these assays?
SIRT5 inh: -1; FGF22 binding: 0; E-selectin induc: 0; rRNA inh HTS: -26*; C2C12 statin: -3; FN deposition inh: 5

Results for C[C@H](CO)N1C[C@H](C)[C@H](CN(C)C(=O)Nc2cccc(F)c2)Oc2cc(/C=C/c3ccccc3)ccc2S1(=O)=O ?
SIRT5 inh: 0; FGF22 binding: 0; E-selectin induc: 0; rRNA inh HTS: -2; C2C12 statin: -227

How did Cc1ccsc1C(=O)OCC(=O)N(Cc1ccccc1)C(C)C do in these assays?
SIRT5 inh: -2; FGF22 binding: 0; E-selectin induc: 0; rRNA inh HTS: -30*; C2C12 statin: -18; FN deposition inh: 3

What do the screens show for `C[C@@H]1CN([C@H](C)CO)S(=O)(=O)c2ccc(C3=CCCCC3)cc2O[C@@H]1CN(C)Cc1cncnc1`?
SIRT5 inh: 2; FGF22 binding: 0; E-selectin induc: 0; rRNA inh HTS: 5; C2C12 statin: -12

How did CO[C@H]1CN(C)C(=O)c2cc(NC(=O)NC3CCCCC3)ccc2OC[C@@H](C)N(CCc2ccccc2)C[C@H]1C do in these assays?
SIRT5 inh: 10; FGF22 binding: -1; E-selectin induc: 0; rRNA inh HTS: -1; C2C12 statin: -24; FN deposition inh: -7

Results for CCOC(=O)N1CCN(C(=O)C2CCC(=O)N(Cc3cccc(C(F)(F)F)c3)C2)CC1 (configuration not stated) ?
SIRT5 inh: 21*; FGF22 binding: 0; E-selectin induc: 0; rRNA inh HTS: 10; C2C12 statin: -3; FN deposition inh: 1

What do the screens show for `Cc1ccc(NC(=O)CN(C)Cc2ccc(Cl)cc2)cc1`?
SIRT5 inh: -3; FGF22 binding: 0; E-selectin induc: 0; rRNA inh HTS: -30*; C2C12 statin: -1; FN deposition inh: -18

What do the screens show for `O=C(NC1CCCC1)N[C@@H]1CC[C@H](CC(=O)N2CCOCC2)O[C@H]1CO`?
SIRT5 inh: 25*; FGF22 binding: 0; E-selectin induc: 1; rRNA inh HTS: 2; C2C12 statin: -1

Results for O=C(O)c1cccc(CN2C(=O)S/C(=C/c3ccccc3[N+](=O)[O-])C2=O)c1 ?
SIRT5 inh: 1; FGF22 binding: 0; rRNA inh HTS: -22*; FN deposition inh: -3

Results for O=[N+]([O-])c1ccc(C(O)C(CO)NC(=S)Nc2ccccc2)cc1 (configuration not stated) ?
SIRT5 inh: -1; FGF22 binding: 0; rRNA inh HTS: -44*; FN deposition inh: -4

Results for CCCNC(=O)N1CC2(CN(C(=O)C3CCCC3)C2)c2c([nH]c3cc(OC)ccc23)[C@@H]1CO ?
SIRT5 inh: 5; FGF22 binding: -1; E-selectin induc: 0; rRNA inh HTS: -3

Results for CCc1cc(CNC(=O)CCc2nnc(Cc3cccc(C)c3)o2)on1 ?
SIRT5 inh: -7; FGF22 binding: 0; E-selectin induc: 0; rRNA inh HTS: 7; C2C12 statin: 4; FN deposition inh: 12

What do the screens show for `Cn1cnc(S(=O)(=O)N[C@@H]2CC[C@H](CC(=O)NCC3CC3)O[C@@H]2CO)c1`?
SIRT5 inh: 2; FGF22 binding: 0; E-selectin induc: 0; rRNA inh HTS: 2; C2C12 statin: -4; FN deposition inh: -3

How did CCCn1nc(C(=O)OCC(=O)Nc2cccc(S(N)(=O)=O)c2)c2ccccc2c1=O do in these assays?
SIRT5 inh: -1; FGF22 binding: 0; E-selectin induc: 1; rRNA inh HTS: 5; C2C12 statin: 3; FN deposition inh: -2

Results for Cc1ccc(S(=O)(=O)N(CC(=O)NCC2CCCO2)c2cccc([N+](=O)[O-])c2)cc1 (configuration not stated) ?
SIRT5 inh: -5; FGF22 binding: 0; E-selectin induc: 3; rRNA inh HTS: -1; FN deposition inh: 4

Results for CO[C@H]1CN(C)C(=O)c2cc(NS(C)(=O)=O)ccc2OC[C@H](C)N(C(=O)C2CC2)C[C@H]1C ?
SIRT5 inh: 8; FGF22 binding: 0; E-selectin induc: 0; rRNA inh HTS: 3; C2C12 statin: 9; FN deposition inh: 0

How did O=C(N[C@H]1CC[C@@H](CCNC(=O)C2CCC2)O[C@@H]1CO)c1ccccn1 do in these assays?
SIRT5 inh: 0; FGF22 binding: 0; E-selectin induc: 0; rRNA inh HTS: 3; C2C12 statin: 1
